What is called IC50 is the point on the concentration scale where inhibition reaches its midpoint. A lower IC50 goes with higher potency. The term AUC denotes concentration integrated over time. Lower therefore signals low exposure. Usually bioavailability stands for dose-corrected exposure relative to a reference, in per cent. Read a low bioavailability as poor availability. A word on the inhibition in vivo: it is the relative decrease from the control value, in per cent. Lower therefore signals little suppression.

SMILES strings stand for the structures.

Data set [1] can be described thus: Inhibition of VLA-4 in human serum binding to VCAM-1 in human Jurkat TM cells after 30 mins by fibronectin mediated cell adhesion assay. The class given is cell-based. Particulars: 0.5 h. The procedure, abridged: (§1)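 Cells were preincubated 30 min on wet ice with anti-α5 (5 µg/ml) and a compound dose–response, then allowed to bind 35 min at 37 °C, 5% CO2 to human plasma fibronectin-coated wells. Wells were washed 3× and read by fluorescence to give IC50.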

Data set [2] can be described thus: Inhibition of VLA-4 binding to VCAM-1 in human Jurkat TM cells after 30 mins by fibronectin mediated cell adhesion assay using BSA. It is filed as cell-based. The procedure, abridged:
(§2)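 Calcein-labelled Jurkat TM cells (10^5/well) in Hepes 20 mM, NaCl 140 mM, CaCl2 1 mM, MgCl2 1 mM, 0.3% BSA with activating anti-α4 TS2/16. Cells were preincubated 30 min on wet ice with anti-α5 (5 µg/ml) and a compound dose–response, then bound 35 min at 37 °C, 5% CO2 to human plasma fibronectin-coated wells. Wells were washed 3× and read by fluorescence to give IC50.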

A short description of data set [3]: AUC in iv dosed Sprague-Dawley rat. It is filed as ADME, organism-based. Particulars: plasma.
A short description of data set [4]: Inhibition of VLA-4 in mouse serum binding to VCAM-1 in human Jurkat TM cells after 30 mins by fibronectin mediated cell adhesion assay. It is filed as cell-based. Particulars: 0.5 h.
A short description of data set [5]: Plasma concentration in po dosed Sprague-Dawley rat after 12 hrs. The class given is ADME, organism-based.
Data set [6] is described as follows: Oral bioavailability in Sprague-Dawley rat. It is filed as ADME, organism-based. Particulars: in vivo.
Data set [7] in a line: AUC in po dosed Sprague-Dawley rat. It is filed as ADME, organism-based. Particulars: plasma.
The subject of data set [8] is Mus musculus. As to the kind of experiment: Inhibition of Eos influx in Black/6 mouse acute pulmonary cellular influx model at 3 mg/kg, po bid administered 1hr prior and 12 hrs post ova/alum challenge on day 28 and 29 relative to PS/2. The class given is functional. An outline of the steps: (§3)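 Female Black/6 mice were sensitized i.p. with ova/alum on day 1, boosted on day 14, and challenged with aerosolized ova on days 28 and 29. Compound was given by oral gavage (5 ml/kg) twice daily on days 28–29, 1 h before and 12 h after challenge. BAL was collected on day 30, 48 h after the first challenge. Eosinophil influx was reported as % inhibition against vehicle or against PS/2 (anti-α4, 10 mg/kg iv, 2 h before first challenge).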

Data set [9] in a line: Inhibition of VLA-4 (unknown origin) binding to VCAM-1 in human Jurkat TM cells after 30 mins by fibronectin mediated cell adhesion assay. It is filed as cell-based. The procedure, abridged: as §2
The nature of data set [10]: Inhibition of VLA-4 in rat serum binding to VCAM-1 in human Jurkat TM cells after 30 mins by fibronectin mediated cell adhesion assay. It is filed as cell-based. Particulars: 0.5 h. The procedure, abridged: as §1
The test system of data set [11] is Mus musculus. Nature of the data set: Inhibition of Eos influx in Black/6 mouse acute pulmonary cellular influx model at 10 mg/kg, po bid administered 1hr prior and 12 hrs post ova/alum challenge on day 28 and 29 relative to alpha4 antibody PS/2. The class given is functional. An outline of the steps: as §3
The test system of data set [12] is Mus musculus. Nature of the data set: Inhibition of Eos influx in Black/6 mouse acute pulmonary cellular influx model at 10 mg/kg, po bid administered 1hr prior and 12 hrs post ova/alum challenge on day 28 and 29 relative to vehicle-treated control. The class given is functional. An outline of the steps: as §3
In data set [13] the test system is Mus musculus. As to the kind of experiment: Inhibition of Eos influx in Black/6 mouse acute pulmonary cellular influx model at 3 mg/kg, po bid administered 1hr prior and 12 hrs post ova/alum challenge on day 28 and 29 relative to vehicle-treated control. The class given is functional. An outline of the steps:
as §3

Take `CCN(CC)c1ncc(N(C)S(=O)(=O)c2ccc(F)cc2)c(N[C@@H](Cc2ccc(OC(=O)N(C)C)cc2)C(=O)O)n1`: the IC50 turned out to be 45 nM in [1]; 2 nM in data set [2]; 6 nM in [4]; 2 nM in data set [9]; 280 nM in data set [10]. Further, the AUC in data set [3] was 27000 ng·h/mL; in data set [7], 20000 ng·h/mL. The compound further gave a concentration at 12 h in data set [5] of 120 ng/mL. The same compound displayed a bioavailability in [6] of 74%. Further, the inhibition in vivo at 3 mg/kg in the data set with Mus musculus [8] is 5%; in the data set on Mus musculus [13] it was 3%. Further, the figures for the inhibition in vivo at 10 mg/kg with Mus musculus [11] and in the data set with Mus musculus [12] were 80% and 45%, respectively.

The values are drawn from ChEMBL document CHEMBL2380222, “Arylsulfonamide pyrimidines as VLA-4 antagonists” (Bioorg Med Chem Lett, 2013).
